This is a sample that favours compounds with a hit; in the whole collection about 2.3% have one here.
Bim-Mcl-1: inhibitors of Bim peptide binding to Mcl-1, primary screen, biochemical, bead-based flow cytometry, multiplex; AID 1009, 2008; Bim peptide-Mcl-1 binding; inhibition, % at 10 µM; Induced myeloid leukemia cell differentiation protein Mcl-1 (Homo sapiens), Q07820; 190,000 tested, 0.1% active; in the data active means inhibition above about 40%;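 further: 0% = no compound tracer wells and 100% = peptide blocker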
Mcl1 Noxa PPI: Mcl-1/Noxa binding inhibitors, primary screen, biochemical, TR-FRET, 1536-well; Induced myeloid leukemia cell differentiation protein Mcl-1 (Homo sapiens), Q07820; TR-FRET Mcl-1/Noxa peptide binding, 2 h; inhibition, % at 21.7 µM; 220,000 tested, 1.5% active; AID 1022, 2008;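 active means compounds that cut the protein-peptide binding signal by more than 50% relative to plate controls in a single-dose test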;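 further: His-tagged Mcl-1 with rhodamine Noxa BH3 peptide and terbium anti-His antibody; 0% = Mcl-1 plus Noxa peptide wells and 100% = peptide-only wells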
T cell HTS: modulators of CD8 T cell-vesicle binding, primary screen, mouse 2C CD8+ T cells, flow cytometry; AID 2052, 2009; response (vesicle binding), % at 7 µM; 2C CD8+ T cell-vesicle binding; stronger effect = lower value; 330,000 tested, 0.068% active;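 active means response, share of CD8 T cells binding vesicles, and their 90th percentile fluorescence all below set limits, cut at about 80% in these data, passing the limit was not always enough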;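 further: values below 100% mean blocked vesicle binding to the CD8+ T cells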
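Assay system – 2C mouse CD8+ T cells · Also added – QL9-loaded Drosophila micro-vesicles · Timing – Cell–vesicle co-incubation 1.5 h at 37 °C, staining 20 min on ice · Signal – flow cytometry of vesicle-bound cells · Measure – percent CD8+ FL2 mean versus row control · Controls – Peptide-free naked vesicles (low) and QL9 vesicles with 0.7% DMSO vehicle (high)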
Mcl1-Bid inh: Mcl-1/Bid binding inhibitors, primary screen, biochemical, TR-FRET, 1536-well; Induced myeloid leukemia cell differentiation protein Mcl-1 (Homo sapiens), Q07820; TR-FRET Mcl-1/Bid-Dy647 peptide binding; inhibition, % at 21.7 µM; 220,000 tested, 0.97% active; AID 1021, 2008;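 active means compounds that cut the binding signal by more than half at the single screening dose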;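 further: His-tagged Mcl-1 with europium anti-His antibody binding Bid BH3 peptide; 0% = Mcl-1 plus peptide wells and 100% = peptide-only wells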
MCL1-BIM inh: inhibitors of MCL1 binding to BIM-BH3, primary screen, biochemical, fluorescence polarization | Induced myeloid leukemia cell differentiation protein Mcl-1 (Homo sapiens), Q07820 | AID 2057, 2009 | inhibition, % at 10.9 µM | GST-MCL1 / FITC-Bim-BH3 fluorescence polarization | 320,000 tested, 0.68% active;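 active means inhibition above the mean inhibition of all tested compounds plus 3 SD, set per campaign, cut at about 40% in these data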;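 further: 0% = DMSO wells and 100% = unlabeled Bim-BH3 peptide control; higher means more loss of mP so more displacement of Bim peptide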
Pemphigus Ab inh: inhibitors of pemphigus antibody binding to DSG3, primary screen, biochemical, bead-based, flow cytometry, scFv-GFP; binding (percent of control), % at 10 µM; DSG3-coupled beads, scFv-anti-DSG3-GFP binding; stronger effect = lower value; 310,000 tested, 0.48% active;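 active means binding more than 3 SD below its plate's average and above zero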;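 further: hits lower antibody fragment binding to DSG3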
Target sequence (P32926 whole entry, looked up, the tested form may be a part): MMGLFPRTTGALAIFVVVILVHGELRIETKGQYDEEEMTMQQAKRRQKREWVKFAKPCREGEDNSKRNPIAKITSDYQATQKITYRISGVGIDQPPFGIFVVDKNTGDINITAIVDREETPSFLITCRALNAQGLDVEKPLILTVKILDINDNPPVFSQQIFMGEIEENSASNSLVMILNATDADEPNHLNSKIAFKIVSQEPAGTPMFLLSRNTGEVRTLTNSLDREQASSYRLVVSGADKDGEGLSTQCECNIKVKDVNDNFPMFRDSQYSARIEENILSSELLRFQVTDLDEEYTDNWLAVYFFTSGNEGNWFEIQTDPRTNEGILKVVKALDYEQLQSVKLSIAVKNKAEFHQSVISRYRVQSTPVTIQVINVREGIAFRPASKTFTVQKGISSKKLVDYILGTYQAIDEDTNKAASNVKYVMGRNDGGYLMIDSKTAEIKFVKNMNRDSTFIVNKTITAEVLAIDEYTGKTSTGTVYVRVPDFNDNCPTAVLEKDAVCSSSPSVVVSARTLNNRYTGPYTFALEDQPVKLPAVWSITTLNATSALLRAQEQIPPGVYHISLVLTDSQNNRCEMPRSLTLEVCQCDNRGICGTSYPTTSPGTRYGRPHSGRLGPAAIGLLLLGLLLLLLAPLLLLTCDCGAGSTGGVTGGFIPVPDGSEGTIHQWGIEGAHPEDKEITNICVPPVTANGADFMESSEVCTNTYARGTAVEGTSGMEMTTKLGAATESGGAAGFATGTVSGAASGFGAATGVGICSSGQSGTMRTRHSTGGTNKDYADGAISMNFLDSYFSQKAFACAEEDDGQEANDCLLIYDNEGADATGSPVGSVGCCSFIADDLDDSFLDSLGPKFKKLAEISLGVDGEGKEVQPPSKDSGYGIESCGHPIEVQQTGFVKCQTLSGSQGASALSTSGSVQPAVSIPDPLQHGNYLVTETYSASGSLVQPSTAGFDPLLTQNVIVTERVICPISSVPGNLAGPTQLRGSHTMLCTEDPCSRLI
* hit, by the source's call; . = no result given.

SMILES	Bim-Mcl-1	Mcl1 Noxa PPI	T cell HTS	Mcl1-Bid inh	MCL1-BIM inh	Pemphigus Ab inh
C[C@H](CO)N1C[C@H](C)[C@@H](CN(C)Cc2ccc(O)cc2)OCc2cnnn2CCCC1=O	.	.	.	.	.	108
COc1ccc(CCNC(=O)C23CCC(C)(C(=O)O2)C3(C)C)cc1OC (centres undefined)	2	2	443	-14	-4	102
O=S1(=O)CCC(NC2CCCC2)C1 (centres undefined)	.	.	817	.	6	101
C=CCOc1c(OC)cc(/C=N/Nc2cccc(C(=O)O)c2)c(Br)c1Br	-4	88*	247	78*	13	99
CN(CC(=O)Nc1cccc(F)c1)C(=O)/C=C/c1ccc2ccccc2n1	.	.	733	.	2	100
Cc1ccccc1NC(=O)c1c(C)[nH]c(=S)c(C#N)c1-c1ccc(Cl)cc1	.	-45	177	71*	-17	116
COc1cc(NC(=S)NC(=O)c2ccccc2F)ccc1NC(=O)c1ccco1	-7	32	437	53*	12	.
Cc1ccc(/C=C/C(=O)OCC(=O)N(CC(C)C)c2c(N)n(Cc3ccccc3)c(=O)[nH]c2=O)o1	.	.	347	.	-2	92*
COC(=O)c1ccc(NC(=O)Nc2ccc([N+](=O)[O-])cc2)cc1	.	.	675	.	-7	116
COC(=O)c1ccc2c(c1O)C(=O)c1ccccc1C2=O	3	58*	100	48	17	.
CCN(CC)CCn1c(NCc2ccccn2)nc2ccccc21	-6	34	299	85*	0	100
c1ccc2sc(SN3CCOCC3)nc2c1	-2	4	185	-2	-15	80*
COc1ccc2nc(NC(=O)/C=C/c3ccc4c(c3)OCO4)sc2c1	1	0	190	51*	17	.
CCOc1ccc(C(=O)Nc2nnn(CC)n2)cc1	62*	-8	991	-49	-3	.
COc1ccc(S(=O)(=O)N(CC(=O)NC2CC2)C2CCCCC2)cc1Cl	-2	5	407	-1	7	.
O=C(Cc1cccs1)NCc1cc(Cl)cc(Cl)c1	.	.	141	.	0	98
CCn1c2ccccc2c2cc(NC(=O)CNCC3CCCO3)ccc21 (centres undefined)	-1	52*	134	5	0	100
CC(C)(C)OC(=O)NCCCC1=CC2=CC(=O)C(C)(OC(=O)c3ccc(Cl)nc3)C(=O)C2=CO1 (centres undefined)	.	.	324	.	85*	.
O=C(N[C@H]1C/C=C\C[C@@H](CC(=O)N(CCO)Cc2ccccc2)C(=O)N2CCC[C@H]2COC1=O)OCC1c2ccccc2-c2ccccc21	.	.	345	.	.	93
COc1cccc(NC(C)(C)c2nnnn2-c2c(C)cccc2C)c1	.	36	142	52*	5	92
O=C(COc1ccc2ccccc2c1)Nc1cccc2c1C(=O)NC2=O	-3	-119	300	60*	-1	.
Cc1ccc2nc(-c3ccc(NC(=O)CSc4nc(N)cc(=O)[nH]4)cc3)sc2c1	.	32	0	53*	-14	87
Cc1ccc(NC(=O)c2ccc3ncsc3c2)cc1S(=O)(=O)N(C)C	.	48	220	67*	3	.
CN(C)c1ccc(N=Cc2ccco2)cc1	9	47	297	-77	23	95
N#CCc1ccc(Oc2ncccn2)cc1	.	.	357	.	-7	100
Cc1cc(O)ccc1C1(c2ccc(O)cc2C)OC(=O)c2ccccc21	-3	15	258	-14	7	103
